Source: paper PMC8897028 (Acta Pharmaceutica Sinica. B, 2021)

Columns and labels:
mTRPV3 F666A = target: T1, mTRPV3 F666A (Mus musculus, UniProt Q8K424, F666A); test: whole-cell patch-clamp of mTRPV3 F666A mutant in HEK293 cells; assay type: cell-based; conditions: compound 50 μmol/L; 2-APB; compared with WT mTRPV3
T1 sequence (Q8K424 1-791 F666A): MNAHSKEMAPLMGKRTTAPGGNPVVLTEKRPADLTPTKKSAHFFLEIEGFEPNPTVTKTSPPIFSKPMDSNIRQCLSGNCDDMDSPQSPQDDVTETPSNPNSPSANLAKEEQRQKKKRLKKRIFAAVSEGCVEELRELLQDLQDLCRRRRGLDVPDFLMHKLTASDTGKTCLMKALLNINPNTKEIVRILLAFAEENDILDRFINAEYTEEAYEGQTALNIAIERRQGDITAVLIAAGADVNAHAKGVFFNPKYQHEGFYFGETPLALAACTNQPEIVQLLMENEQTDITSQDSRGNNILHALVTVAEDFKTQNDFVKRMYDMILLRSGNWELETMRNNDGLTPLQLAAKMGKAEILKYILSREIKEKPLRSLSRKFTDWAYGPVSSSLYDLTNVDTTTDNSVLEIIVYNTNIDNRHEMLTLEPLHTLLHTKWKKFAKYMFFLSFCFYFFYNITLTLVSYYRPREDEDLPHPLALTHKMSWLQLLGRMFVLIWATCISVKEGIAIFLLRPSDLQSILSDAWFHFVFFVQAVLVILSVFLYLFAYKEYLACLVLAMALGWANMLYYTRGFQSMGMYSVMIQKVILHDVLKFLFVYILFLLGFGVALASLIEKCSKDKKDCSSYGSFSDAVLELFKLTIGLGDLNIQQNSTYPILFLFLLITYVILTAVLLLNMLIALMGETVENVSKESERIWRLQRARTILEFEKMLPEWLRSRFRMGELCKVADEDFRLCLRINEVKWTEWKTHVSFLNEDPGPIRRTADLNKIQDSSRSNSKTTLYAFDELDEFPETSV
Procedure, shortened: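 Mouse Trpv3 point mutants were made by site-directed mutagenesis, sequence-verified, and transiently expressed in HEK293 cells alongside wild-type mTRPV3. Whole-cell ramp recordings (−100 to +100 mV, 500 ms, holding 0 mV) were made at 22–24 °C. Currents were activated by 2-APB, and inhibition by 50 μmol/L test compound in the presence of 2-APB was compared with wild type; n = 3–8.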

HaCaT cells [1] = test: cell proliferation MTT assay, HaCaT cells; assay type: cell-based, human; conditions: IAB at 10 and 100 μmol/L with carvacrol 300 μmol/L, 24 h
Procedure, shortened: (§1)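 hTRPV3-transfected HEK293 or HaCaT cells were plated at 5 × 10^3 per well for 24 h, then exposed 24 h to TRPV3 activator and/or inhibitor in culture medium. MTT (5 mg/mL solution) was added for 4 h. Medium was removed, formazan dissolved in DMSO, and absorbance read at 490 nm.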

[2] = system: HEK293 cells expressing hTRPV3; test: cell death assay; assay type: cell-based, human; conditions: 12 h, n = 4
Procedure, shortened: (§2)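 HEK293 cells 12 h after hTRPV3 transfection, or HaCaT cells, were seeded in six-well plates, randomly split into 6 groups, and treated 12 h in culture medium. Cells were detached with 0.25% trypsin (HEK293 1 min; HaCaT 7 min), centrifuged, and stained 30 min in PBS with Hoechst and PI. Five random fields per group were imaged. Death ratio = PI-labelled over Hoechst-labelled nuclei, averaged over five images; n = 4.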

HaCaT cells [3] = test: cell death assay; assay type: cell-based, human; conditions: IAB added with carvacrol 300 μmol/L; 12 h
Procedure, shortened: as §2

[4] = system: HEK293 cells expressing hTRPV3; test: cell proliferation MTT assay, HEK293 cells transfected with hTRPV3; assay type: cell-based, human; conditions: IAB at 10 and 100 μmol/L with carvacrol 300 μmol/L, 24 h
Procedure, shortened: as §1

| Compound | effect of mutation on compound-induced inhibition of mTRPV3 currents (mTRPV3 F666A) | reversal of overactive TRPV3-induced inhibition of cell proliferation (HaCaT cells [1]) | cell death ratio ([2]; IAB 10 μmol/L with carvacrol 300 μmol/L) | cell death ratio ([2]; IAB 100 μmol/L with carvacrol 300 μmol/L) | HaCaT cell death (HaCaT cells [3]) | reversal of overactive TRPV3-induced inhibition of cell proliferation [4] |
| --- | --- | --- | --- | --- | --- | --- |
| O=C(/C=C/c1ccc(O)c(O)c1)O[C@@H]1C[C@](O)(C(=O)O)C[C@@H](OC(=O)/C=C/c2ccc(O)c(O)c2)[C@H]1O [IAA, isochlorogenic acid A] | markedly reduced | – | – | – | – | – |
| O=C(/C=C/c1ccc(O)c(O)c1)O[C@@H]1[C@H](O)C[C@@](O)(C(=O)O)C[C@H]1OC(=O)/C=C/c1ccc(O)c(O)c1 [IAB, isochlorogenic acid B] | markedly reduced | significantly reversed | 11.7 ± 0.9% | 9.9 ± 1.2% | dose-dependent reduction of HaCaT cell death | significantly reversed |
